Consider six molecules from publication PMC3673019 (Biochemistry, 2012).

The target of series [1] is T1, eEF-2K (Homo sapiens, UniProt O00418). It counts as biochemical.
The target of series [2] is T1, eEF-2K. Description: Phosphorylation of wheat germ EF2 by eEF-2K in vitro. The format is biochemical.
For series [3], the system named is C6 glioma cells. The conditions noted are these: 1 µM NH125, 12 hours; cited from earlier work.
For series [4], the system named is HEK-293T cells. Description: Western blot of phospho-eEF2. The format is cell-based. The conditions noted are these: 4 µM NH125, 0–12 h.
Series [5] deals with A549 lung cancer cells. Description: Western blot of phospho-eEF2. The format is cell-based. The conditions noted are these: 4 µM NH125, 0–12 h.
The subject of series [6] is eEF2 phosphorylation in the hippocampus. The following applies: 5 mg/kg, 30 minutes, mice; cited from earlier work.
Series [7] has as its target T1, eEF-2K. Description: Dose-response inhibition of Pep-S phosphorylation by NH125. The format is biochemical. The following applies: in the presence of 0.1% triton X-100.
For series [8], the system named is human microvascular endothelial cells (HMVECs). The conditions noted are these: 200 nM NH125, 2 hour pre-incubation; cited from earlier work.
Series [9] deals with cancer cell lines. The following applies: read-out: EC50, decrease of viability; a number of cancer cell lines; cited from earlier work.
In series [10] the target is T2, TRPM7 (Homo sapiens, UniProt Q96QT4).
T2 sequence (Q96QT4 1551-1830): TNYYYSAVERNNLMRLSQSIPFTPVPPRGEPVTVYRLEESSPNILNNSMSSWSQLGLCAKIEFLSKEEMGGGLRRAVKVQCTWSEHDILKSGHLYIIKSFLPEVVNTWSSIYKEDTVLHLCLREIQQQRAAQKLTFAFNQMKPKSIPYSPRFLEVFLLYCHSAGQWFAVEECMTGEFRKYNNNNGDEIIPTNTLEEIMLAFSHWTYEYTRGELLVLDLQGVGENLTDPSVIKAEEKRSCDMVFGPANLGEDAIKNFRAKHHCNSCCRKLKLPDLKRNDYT
Description: Dose-response inhibition assay against TRPM7. It counts as biochemical. The conditions noted are these: 25 nM TRPM7, 500 µM ATP (data not shown).

Series [11] concerns MDA-MB-231 breast cancer cells. Description: Western blot of phospho-eEF2. The following applies: 4 µM NH125, 0–12 h. It counts as cell-based.
Series [12] concerns H1299, PC3, HeLa, H460 and C6 cell lines. The following applies: NH125 for 6 hours; cited from earlier work.
The target of series [13] is ERK2 (Homo sapiens, UniProt P28482). Description: Dose-response inhibition assay against ERK2. The format is biochemical. A digest of the protocol:
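Radiometric kinase assay: 2 nM ERK2, 500 µM [γ-32P]-ATP, 20 µM Ets1 substrate, test compound 0–500 µM. IC50 and Hill coefficient came from a dose-response equation fit.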

For series [14], the system named is GST-eEF-2K. The following applies: in vitro kinase assay; cited from earlier work.
Series [15] has as its system eEF-2K. The conditions noted are these: cited from earlier work.
The conditions of series [16]: cited from earlier work.
Setting [17] is: varied ATP 12.5–125 µM, fixed Pep-S 50 µM.

Entries after “also recorded” stand apart in the source; their conditions may differ. Like-named read-outs stand apart in the source and are kept apart here.

T1 sequence (O00418 whole entry): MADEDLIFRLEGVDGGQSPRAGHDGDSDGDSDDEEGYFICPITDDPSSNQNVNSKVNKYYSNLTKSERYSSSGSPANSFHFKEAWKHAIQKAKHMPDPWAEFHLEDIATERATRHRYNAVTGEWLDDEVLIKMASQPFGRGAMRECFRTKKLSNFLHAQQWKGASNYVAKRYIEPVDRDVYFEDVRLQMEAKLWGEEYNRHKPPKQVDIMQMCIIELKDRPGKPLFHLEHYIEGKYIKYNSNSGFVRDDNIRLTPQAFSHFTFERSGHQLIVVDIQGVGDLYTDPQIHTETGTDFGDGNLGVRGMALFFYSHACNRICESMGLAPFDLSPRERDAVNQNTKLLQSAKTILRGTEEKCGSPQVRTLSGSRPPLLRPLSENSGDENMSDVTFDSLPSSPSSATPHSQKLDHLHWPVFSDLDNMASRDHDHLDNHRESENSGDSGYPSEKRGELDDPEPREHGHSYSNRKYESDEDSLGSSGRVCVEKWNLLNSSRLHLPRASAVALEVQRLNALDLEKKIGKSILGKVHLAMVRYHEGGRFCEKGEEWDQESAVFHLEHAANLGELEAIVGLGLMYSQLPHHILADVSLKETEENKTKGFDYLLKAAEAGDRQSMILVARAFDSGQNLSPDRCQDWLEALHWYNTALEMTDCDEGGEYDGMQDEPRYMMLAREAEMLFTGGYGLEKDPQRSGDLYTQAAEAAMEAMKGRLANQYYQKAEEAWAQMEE
Sequence of ERK2 (P28482 whole entry, species assumed): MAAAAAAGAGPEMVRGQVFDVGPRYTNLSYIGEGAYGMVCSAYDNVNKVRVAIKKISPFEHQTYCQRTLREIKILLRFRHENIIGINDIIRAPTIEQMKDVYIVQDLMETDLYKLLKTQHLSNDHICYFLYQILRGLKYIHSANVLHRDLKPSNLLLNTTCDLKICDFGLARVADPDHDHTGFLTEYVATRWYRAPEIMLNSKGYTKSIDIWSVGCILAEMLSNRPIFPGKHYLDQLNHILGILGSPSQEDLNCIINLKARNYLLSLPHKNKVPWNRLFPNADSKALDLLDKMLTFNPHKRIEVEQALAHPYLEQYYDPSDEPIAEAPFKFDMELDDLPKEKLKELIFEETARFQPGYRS

With `Nc1ncnc2c1ncn2[C@@H]1O[C@H](COP(=O)(O)OP(=O)(O)O)[C@@H](O)[C@H]1O` [ADP, adenosine diphosphate], the Mechanism of inhibition result was “Competitive ^d” in series [1] (setting [17]) and “Mixed ^g” in series [1] (varied Pep-S, fixed ATP 50 µM).
Turning to `Nc1ncnc2c1ncn2[C@@H]1O[C@H](COP(=O)(O)OP(=O)(O)OP(=O)(O)O)[C@@H](O)[C@H]1O` [ATP, adenosine triphosphate], in [1], the Kd stood at 16.2 ± 6.9 µM.
With `CCCCCCCCCCCCCCCC[n+]1ccn(Cc2ccccc2)c1C.[I-]` [NH125, 1-benzyl-3-cetyl-2-methylimidazolium iodide], the “effect on the rate of phosphorylation of wheat germ eEF2” value in series [2] (NH125 0–5 µM, 1 µM eEF2, 7.5 µM ATP, 10 nM eEF-2K) is given as “no detectable effect; also recorded: failed to inhibit”. Besides, in [2] (NH125 12.5 – 50 µM (Figure S3)), the “effect on phosphorylation of wheat germ eEF2” value is listed as “inhibition is observed”. Besides, in [3], the “phosphorylation of eEF2” value is listed as “strongly inhibits”. The “levels of eEF-2K and eEF-2” value in series [4], in series [5] and in series [11] was “increase” each time. Besides, the “phospho-eEF2 (Thr-56) level” value in [4] (versus DMSO), in series [5] (versus DMSO) and in [11] (versus DMSO) was “No sign of decrease; also recorded: increased; also recorded: no inhibition was observed; also recorded: did not inhibit” throughout. For the same molecule, the “eEF2 phosphorylation in the hippocampus” value in series [6] is “observable decrease”. Besides, the Hill coefficient stood at 1.0 ± 0.28 in [7]; 1.6 in [10]; 3.6 in series [13] (2 nM ERK2, 500 µM ATP (data not shown)). Moreover, in [8], the “resveratrol-induced eEF2 phosphorylation” value was “inhibition”. For the same molecule, the concentration for a half-maximal effect (EC50) in series [9] was 1 to 5 µM. In series [12], the “phosphorylation of eEF-2” value is “induction; also recorded: induce phosphorylation”. The 50% inhibitory concentration (IC50) was 70 µM in series [13] and 0.06 µM in [14].
On to `CC(=O)c1c(O)c(C)c(O)c(Cc2c(O)c3c(c(C(=O)/C=C/c4ccccc4)c2O)OC(C)(C)C=C3)c1O` [Rottlerin, rottlerin], for which, in series [15], the kinase selectivity entry is given as “nonspecific inhibitor of multiple protein kinases”.
On to `O=C1OC(c2cc(I)c(O)c(I)c2)(c2c(I)cc(O)cc2I)c2ccccc21` (stereo not shown) [tetraiodophenolphthalein], for which, in series [16], the diameter of aggregates entry is “approximately 150 nm”.
Regarding Ac-RKKYKFNEDAERRRFL-NH2 [Pep-I], the Mechanism of inhibition result in [1] (setting [17]) is recorded as “Mixed ^g”; in [1] (varied Pep-S, fixed ATP 50 µM) it was “Competitive ^d”.
